Reference: ChEMBL document CHEMBL1135890, “Structure-activity relationships of 2'-fluoro-2',3'-unsaturated D-nucleosides as anti-HIV-1 agents” (J Med Chem, 2002)

Key:
[1] = substrate: Nc1ncnc2c1ncn2[C@@H]1O[C@H](CO)[C@@H](O)[C@H]1O; assay: (§1) Michaelis constant was determined against mammalian Adenosine deaminase
How it was run: (§2)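 Calf intestinal mucosa adenosine deaminase (EC 3.5.4.4), 0.15–0.24 unit depending on substrate. Substrate 15–200 μM in phosphate buffer pH 7.4 at 25 °C. Deamination followed by UV absorbance at 265 nm. Each reaction medium was checked by TLC or UV to confirm the deaminated substrate was the sole product.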

[2] = substrate: Nc1ncnc2c1ncn2C1OC(CO)C=C1O; assay: as §1; how it was run: as §2
[3] = substrate: Nc1ncnc2c1ncn2[C@@H]1O[C@H](CO)C=C1F; assay: as §1; how it was run: as §2

B1: Adenosine deaminase (Homo sapiens), P00813 (protein)
chain: MAQTPAFDKPKVELHVHLDGSIKPETILYYGRRRGIALPANTAEGLLNVIGMDKPLTLPDFLAKFDYYMPAIAGCREAIKRIAYEFVEMKAKEGVVYVEVRYSPHLLANSKVEPIPWNQAEGDLTPDEVVALVGQGLQEGERDFGVKARSILCCMRHQPNWSPKVVELCKKYQQQTVVAIDLAGDETIPGSSLLPGHVQAYQEAVKSGIHRTVHAGEVGSAEVVKEAVDILKTERLGHGYHTLEDQALYNRLRQENMHFEICPWSSYLTGAWKPDTEHAVIRLKNDQANYSLNTDDPLIFKSTLDTDYQMTKRDMGFTEEEFKRLNINAAKSSFLPEDEKRELLDLLYKAYGMPPSASAGQNL
Km [1]: 5 µM | Km [2]: 30 µM | Km [3]: 23 µM
